From ChEMBL document CHEMBL1122494, “New selenium-75 labeled radiopharmaceuticals: selenonium analogues of dopamine” (J Med Chem, 1983)

Experiments:
Assay type in all cases: ADME, organism-based
Rattus norvegicus [1] = experiment: Tissue radioactivity ratio in adrenal to Liver 30 min after Intravenous Injection in rats; details: in vivo, 0.5 h
How it was run: (§1)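 Same rat biodistribution: female Sprague-Dawley rats (100-300 g), 5-6 μCi [75Se]selenonium salt in 0.2 mL saline iv by tail vein, five per time point, killed by cardioectomy under chloroform. Ratios are tissue-to-tissue quotients of gamma-counted % injected dose per gram in each organ (adrenal, heart, kidney, liver, blood).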

Rattus norvegicus [2] = experiment: Distribution of Se-75 activity in blood of female Sprague-Dawley Rat 60 min after iv administration of compound; details: in vivo, 1 h
How it was run: (§2)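 Female Sprague-Dawley rats (100-300 g) got 5-6 μCi of [75Se]selenonium salt in 0.2 mL saline via lateral tail vein. Groups of five were anesthetized with chloroform at set times and killed by cardioectomy. Tissues were rinsed, blotted and weighed, then gamma-counted. Values are % injected dose per gram, mean and SEM of five.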

Rattus norvegicus [3] = experiment: Tissue radioactivity ratio in adrenal to Liver 60 min after Intravenous Injection in rats; details: in vivo, 1 h; how it was run: as §1
Rattus norvegicus [4] = experiment: Tissue radioactivity ratio in adrenal to Kidney 240 min after Intravenous Injection in rats; details: in vivo, 4 h; how it was run: as §1
Rattus norvegicus [5] = experiment: Distribution of Se-75 activity in Liver of female Sprague-Dawley Rat 15 min after iv administration of compound; details: in vivo, 0.25 h
How it was run: (§3)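 Female Sprague-Dawley rats (100-300 g), five per group, got [75Se]selenonium salt in 0.2 mL saline (5-6 μCi) by lateral tail vein. They were killed by cardioectomy under chloroform anesthesia at the stated time. A sample of the large organ was weighed and gamma counted, and counts were converted to % injected dose/g. Values are mean and SEM of five.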

Rattus norvegicus [6] = experiment: Distribution of Se-75 activity in Heart of female Sprague-Dawley Rat 30 min after iv administration of compound; details: in vivo, 0.5 h
How it was run: (§4)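 Female Sprague-Dawley rats (100-300 g), five per group, got [75Se]selenonium salt by lateral tail vein: 0.2 mL saline with 5-6 μCi. Groups were killed by cardioectomy under chloroform anesthesia at the set times. The organ was taken intact, rinsed with saline, blotted, weighed and gamma counted. Values are % injected dose/g, mean and SEM of five.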

Rattus norvegicus [7] = experiment: Distribution of Se-75 activity in Lung of female Sprague-Dawley Rat 15 min after iv administration of compound; details: in vivo, 0.25 h; how it was run: as §3
Rattus norvegicus [8] = experiment: Distribution of Se-75 activity in Adrenal of female Sprague-Dawley Rat 15 after iv administration of compound; details: in vivo; how it was run: as §4
Rattus norvegicus [9] = experiment: Tissue radioactivity ratio in adrenal to Kidney 60 min after Intravenous Injection in rats; details: in vivo, 1 h; how it was run: as §1
Rattus norvegicus [10] = experiment: Tissue radioactivity ratio in Heart to Blood 60 min after Intravenous Injection in rats; details: other tissue, 1 h; how it was run: as §1
Rattus norvegicus [11] = experiment: Distribution of Se-75 activity in Lung of female Sprague-Dawley Rat 5 min after iv administration of compound; details: in vivo; how it was run: as §3
Rattus norvegicus [12] = experiment: Distribution of Se-75 activity in Adrenal of female Sprague-Dawley Rat 60 min after iv administration of compound; details: in vivo, 1 h; how it was run: as §4
Rattus norvegicus [13] = experiment: Distribution of Se-75 activity in Brain of female Sprague-Dawley Rat 60 min after iv administration of compound; details: in vivo, 1 h
Rattus norvegicus [14] = experiment: Tissue radioactivity ratio in adrenal to blood 240 min after Intravenous Injection in rats; details: other tissue, 4 h; how it was run: as §1
Rattus norvegicus [15] = experiment: Distribution of Se-75 activity in blood of female Sprague-Dawley Rat 30 min after iv administration of compound; details: in vivo, 0.5 h; how it was run: as §2
Rattus norvegicus [16] = experiment: Tissue radioactivity ratio in adrenal to blood 30 min after Intravenous Injection in rats; details: other tissue, 0.5 h; how it was run: as §1
Rattus norvegicus [17] = experiment: Distribution of Se-75 activity in Lung of female Sprague-Dawley Rat 30 min after iv administration of compound; details: in vivo, 0.5 h; how it was run: as §3
Rattus norvegicus [18] = experiment: Distribution of Se-75 activity in Heart of female Sprague-Dawley Rat 15 min after iv administration of compound; details: in vivo, 0.25 h; how it was run: as §4
Rattus norvegicus [19] = experiment: Tissue radioactivity ratio in adrenal to Liver 5 min after Intravenous Injection in rats; details: in vivo; how it was run: as §1
Rattus norvegicus [20] = experiment: Tissue radioactivity ratio in Heart to Blood 5 min after Intravenous Injection in rats; details: other tissue; how it was run: as §1
Rattus norvegicus [21] = experiment: Tissue radioactivity ratio in adrenal to Kidney 30 min after Intravenous Injection in rats; details: in vivo, 0.5 h; how it was run: as §1
Rattus norvegicus [22] = experiment: Distribution of Se-75 activity in Adrenal of female Sprague-Dawley Rat 5 min after iv administration of compound; details: in vivo; how it was run: as §4
Rattus norvegicus [23] = experiment: Tissue radioactivity ratio in adrenal to Liver 120 min after Intravenous Injection in rats; details: in vivo, 2 h; how it was run: as §1
Rattus norvegicus [24] = experiment: Distribution of Se-75 activity in blood of female Sprague-Dawley Rat 240 min after iv administration of compound; details: in vivo, 4 h; how it was run: as §2
Rattus norvegicus [25] = experiment: Distribution of Se-75 activity in Liver of female Sprague-Dawley Rat 240 min after iv administration of compound; details: in vivo, 4 h; how it was run: as §3
Rattus norvegicus [26] = experiment: Tissue radioactivity ratio in adrenal to blood 60 min after Intravenous Injection in rats; details: other tissue, 1 h; how it was run: as §1
Rattus norvegicus [27] = experiment: Distribution of Se-75 activity in Kidney of female Sprague-Dawley Rat 15 min after iv administration of compound; details: in vivo, 0.25 h; how it was run: as §4
Rattus norvegicus [28] = experiment: Tissue radioactivity ratio in adrenal to blood 120 min after Intravenous Injection in rats; details: other tissue, 2 h; how it was run: as §1
Rattus norvegicus [29] = experiment: Distribution of Se-75 activity in Heart of female Sprague-Dawley Rat 5 min after iv administration of compound; details: in vivo; how it was run: as §4
Rattus norvegicus [30] = experiment: Tissue radioactivity ratio in Heart to Blood 15 min after Intravenous Injection in rats; details: other tissue, 0.25 h; how it was run: as §1
Rattus norvegicus [31] = experiment: Distribution of Se-75 activity in Heart of female Sprague-Dawley Rat 60 min after iv administration of compound; details: in vivo, 1 h; how it was run: as §4
Rattus norvegicus [32] = experiment: Distribution of Se-75 activity in Kidney of female Sprague-Dawley Rat 30 min after iv administration of compound; details: in vivo, 0.5 h; how it was run: as §4
Rattus norvegicus [33] = experiment: Distribution of Se-75 activity in Kidney of female Sprague-Dawley Rat 5 min after iv administration of compound; details: in vivo; how it was run: as §4
Rattus norvegicus [34] = experiment: Tissue radioactivity ratio in adrenal to blood 5 min after Intravenous Injection in rats; details: other tissue; how it was run: as §1
Rattus norvegicus [35] = experiment: Tissue radioactivity ratio in Heart to Blood 240 min after Intravenous Injection in rats; details: other tissue, 4 h; how it was run: as §1
Rattus norvegicus [36] = experiment: Distribution of Se-75 activity in Lung of female Sprague-Dawley Rat 60 min after iv administration of compound; details: in vivo, 1 h; how it was run: as §3
Rattus norvegicus [37] = experiment: Tissue radioactivity ratio in adrenal to Liver 15 min after Intravenous Injection in rats; details: in vivo, 0.25 h; how it was run: as §1
Rattus norvegicus [38] = experiment: Distribution of Se-75 activity in Liver of female Sprague-Dawley Rat 120 min after iv administration of compound; details: in vivo, 2 h; how it was run: as §3
Rattus norvegicus [39] = experiment: Distribution of Se-75 activity in blood of female Sprague-Dawley Rat 15 min after iv administration of compound; details: in vivo, 0.25 h
How it was run: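 Tail-vein injection of 5-6 μCi [75Se]selenonium salt in 0.2 mL saline into female Sprague-Dawley rats (100-300 g), five per group. Rats were killed by cardioectomy under chloroform anesthesia at the time point. Radioactivity was gamma counted and expressed as % injected dose/g, mean and SEM of five.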

Rattus norvegicus [40] = experiment: Distribution of Se-75 activity in Brain of female Sprague-Dawley Rat 15 min after iv administration of compound; details: in vivo, 0.25 h
Rattus norvegicus [41] = experiment: Tissue radioactivity ratio in adrenal to blood 15 min after Intravenous Injection in rats; details: other tissue, 0.25 h; how it was run: as §1
Rattus norvegicus [42] = experiment: Distribution of Se-75 activity in Kidney of female Sprague-Dawley Rat 60 min after iv administration of compound; details: in vivo, 1 h; how it was run: as §4

SMILES: COc1ccc(CC[Se+](C)C)cc1OC.[I-]
- Ratio (Rattus norvegicus [1]): 0.54
- Dose/g (Rattus norvegicus [2]): 0.12%
- Ratio (Rattus norvegicus [3]): 1.14
- Ratio (Rattus norvegicus [4]): 4
- Dose/g (Rattus norvegicus [5]): 1.93%
- Dose/g (Rattus norvegicus [6]): 0.58%
- Dose/g (Rattus norvegicus [7]): 0.097%
- Dose/g (Rattus norvegicus [8]): 0.88%
- Ratio (Rattus norvegicus [9]): 1.34
- Ratio (Rattus norvegicus [10]): 2.25
- Dose/g (Rattus norvegicus [11]): 1.44%
- Dose/g (Rattus norvegicus [12]): 0.71%
- Dose/g (Rattus norvegicus [13]): 0.01%
- Ratio (Rattus norvegicus [14]): 21.33
- Dose/g (Rattus norvegicus [15]): 0.22%
- Ratio (Rattus norvegicus [16]): 4.27
- Dose/g (Rattus norvegicus [17]): 0.75%
- Dose/g (Rattus norvegicus [18]): 1.16%
- Ratio (Rattus norvegicus [19]): 0.35
- Ratio (Rattus norvegicus [20]): 7
- Ratio (Rattus norvegicus [21]): 0.95
- Dose/g (Rattus norvegicus [22]): 0.86%
- Ratio (Rattus norvegicus [23]): 2.55
- Dose/g (Rattus norvegicus [24]): 0.03%
- Dose/g (Rattus norvegicus [25]): 0.18%
- Ratio (Rattus norvegicus [26]): 5.92
- Dose/g (Rattus norvegicus [27]): 1.29%
- Ratio (Rattus norvegicus [28]): 9.25
- Dose/g (Rattus norvegicus [29]): 2.38%
- Ratio (Rattus norvegicus [30]): 4.46
- Dose/g (Rattus norvegicus [31]): 0.27%
- Dose/g (Rattus norvegicus [32]): 0.99%
- Dose/g (Rattus norvegicus [33]): 2.73%
- Ratio (Rattus norvegicus [34]): 2.53
- Ratio (Rattus norvegicus [35]): 2
- Dose/g (Rattus norvegicus [36]): 0.38%
- Ratio (Rattus norvegicus [37]): 0.46
- Dose/g (Rattus norvegicus [38]): 0.29%
- Dose/g (Rattus norvegicus [39]): 0.26%
- Dose/g (Rattus norvegicus [40]): 0.02%
- Ratio (Rattus norvegicus [41]): 3.39
- Dose/g (Rattus norvegicus [42]): 0.53%

SMILES: C[Se+](C)CCc1ccc(O)c(O)c1.[Cl-]
- Ratio (Rattus norvegicus [1]): 0.31
- Dose/g (Rattus norvegicus [2]): 0.18%
- Ratio (Rattus norvegicus [3]): 1.04
- Ratio (Rattus norvegicus [4]): 3.28
- Dose/g (Rattus norvegicus [5]): 2%
- Dose/g (Rattus norvegicus [6]): 1.08%
- Dose/g (Rattus norvegicus [7]): 1.14%
- Dose/g (Rattus norvegicus [8]): 0.87%
- Ratio (Rattus norvegicus [9]): 1.47
- Ratio (Rattus norvegicus [10]): 2.55
- Dose/g (Rattus norvegicus [11]): 1.25%
- Dose/g (Rattus norvegicus [12]): 0.87%
- Dose/g (Rattus norvegicus [13]): 0.01%
- Ratio (Rattus norvegicus [14]): 11.8
- Dose/g (Rattus norvegicus [15]): 0.28%
- Ratio (Rattus norvegicus [16]): 3.07
- Dose/g (Rattus norvegicus [17]): 0.83%
- Dose/g (Rattus norvegicus [18]): 1.58%
- Ratio (Rattus norvegicus [19]): 0.42
- Ratio (Rattus norvegicus [20]): 6.77
- Ratio (Rattus norvegicus [21]): 0.81
- Dose/g (Rattus norvegicus [22]): 0.78%
- Ratio (Rattus norvegicus [23]): 2.28
- Dose/g (Rattus norvegicus [24]): 0.05%
- Dose/g (Rattus norvegicus [25]): 0.23%
- Ratio (Rattus norvegicus [26]): 4.83
- Dose/g (Rattus norvegicus [27]): 1.07%
- Ratio (Rattus norvegicus [28]): 9.12
- Dose/g (Rattus norvegicus [29]): 2.37%
- Ratio (Rattus norvegicus [30]): 5.27
- Dose/g (Rattus norvegicus [31]): 0.46%
- Dose/g (Rattus norvegicus [32]): 1.07%
- Dose/g (Rattus norvegicus [33]): 2.65%
- Ratio (Rattus norvegicus [34]): 2.22
- Ratio (Rattus norvegicus [35]): 3.2
- Dose/g (Rattus norvegicus [36]): 0.58%
- Ratio (Rattus norvegicus [37]): 0.43
- Dose/g (Rattus norvegicus [38]): 0.32%
- Dose/g (Rattus norvegicus [39]): 0.3%
- Dose/g (Rattus norvegicus [40]): 0.01%
- Ratio (Rattus norvegicus [41]): 2.9
- Dose/g (Rattus norvegicus [42]): 0.59%
